ChEMBL document CHEMBL4033789, “Discovery of a New Four-Leaf Clover-Like Ligand as a Potent c-MYC Transcription Inhibitor Specifically Targeting the Promoter G-Quadruplex” (J Med Chem, 2018)
The source made the active and inactive calls. No cut-off for these calls is given here.

Assays:
SiHa [1] = test: Antitumor activity against human SiHa cells xenografted in nude BALB/c mouse assessed as tumor growth inhibition at 5 to 20 mg,kg, ip administered every other day for 24 days; type: functional, organism-based; conditions: TDE = time-dependent effect
How it was run: (§1)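 BALB/c nude mice (5 weeks old) given 1×10^7 SiHa cells subcutaneously in right flank; at ~50 mm3 tumor volume, randomized (10 per group) and dosed intraperitoneally every other day for 24 days; controls got equal-volume saline. Caliper volume as 1/2 × length × width2; tumors weighed at end; inhibition rate = (1 − mean treated tumor weight/mean control tumor weight) × 100%.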

[2] = Binding affinity to 1 uM VEGF promoter G-quadruplex DNA (unknown origin) at 1 uM after 1 min by fluorescence spectroscopic analysis; type: ADME
How it was run: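 Fluorescence emission spectra of 1 µM compound mixed with 1 µM pre-annealed oligonucleotide (G-quadruplexes folded in 100 mM KCl by heating to 95 °C for 5 min, slow cooling), in Tris-HCl buffer.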

HeLa = test: Cytotoxicity against human HeLa cells assessed as reduction in cell viability after 24 hrs by MTT assay; type: functional, cell-based
How it was run: (§2)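 Cells seeded at 5.0×10^3 per well, exposed to compound for 24 h; MTT (2.5 mg/mL) added for 4 h, formazan dissolved in DMSO, OD read at 570 nm. Triplicate; IC50 from curves of mean OD against concentration.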

Mus musculus = test: Toxicity in nude BALB/c mouse xenografted with human SiHa cells assessed as signs of pain at 5 to 20 mg/kg, ip administered every other day for 24 days; type: organism-based; conditions: in vivo, 576 h
[3] = Stabilization of Bcl2 G-quadruplex DNA in human SiHa cells assessed as effect on Bcl2 mRNA level at 1.25 to 5 uM fter 6 hrs by RT-PCR method; type: ADME, cell-based
How it was run: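 SiHa cells (2.0×10^5 per well) treated 6 h; total RNA (2 µg) reverse-transcribed with oligo dT18 and M-MLV at 42 °C for 1 h, 85 °C for 5 min; PCR: 95 °C 5 min, then 30 cycles of 95 °C 30 s, 58 °C 30 s, 72 °C 40 s; products checked on agarose gel.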

SiHa [4] = test: Antiproliferative activity against human SiHa cells assessed as reduction in colony formation at 0.5 uM measured on day 8 by crystal violet-staining based assay; type: functional, cell-based
How it was run: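 Cells seeded at 300 per well in six-well plates, exposed to compound at 37 °C, 5% CO2, with drug-containing medium replaced every 2 days; after 8 days of culture, colonies fixed with methanol and stained with crystal violet.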

[5] = Binding affinity to VEGF promoter G-quadruplex DNA (unknown origin) after 1 min by fluorescence titration method; type: ADME
How it was run: (§3)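 Oligonucleotide stock added stepwise to fixed-concentration compound in 10 mM Tris-HCl pH 7.2, 100 mM KCl; equilibrated ≥1 min after each addition, emission read with excitation at 350 nm. KD from fitting titration data to the Benesi–Hildebrand equation; 1:1 stoichiometry checked by Job plot.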

SiHa [6] = test: Induction of apoptosis in human SiHa cells assessed as late apoptotic cells at 5 uM after 24 hrs by Annexin V-FITC/propidium iodide-staining based flow cytometric analysis; type: functional
[7] = Binding affinity to up to 10 uM hybrid telomeric htg22 G-quadruplex DNA (unknown origin) at 1 uM after 1 min by fluorescence spectroscopic analysis; type: ADME; how it was run: as §3
BJ = test: Cytotoxicity against human BJ cells assessed as reduction in cell viability after 24 hrs by MTT assay; type: cell-based; how it was run: as §2
SiHa [8] = test: Antitumor activity against human SiHa cells xenografted in nude BALB/c mouse assessed as tumor growth inhibition at 10 mg,kg, ip administered every other day for 24 days; type: functional; how it was run: as §1
[9] = Stabilization of KRAS promoter G-quadruplex DNA (unknown origin) assessed as effect on melting temperature at 15 uM by circular dichroism spectroscopic assay; type: ADME
How it was run: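 G-quadruplex at 3 µM, with or without 15 µM compound, in 10 mM Tris-HCl pH 7.2 containing 2 mM KCl; CD recorded every 5 °C from 25 to 95 °C at a heating rate of 1 °C/min.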

[10] = Stabilization of c-Myc mutant promoter DNA (unknown origin) transfected in human SiHa cells assessed as reduction in gene transcription at 1.25 to 2.5 uM after 24 hrs by dual-luciferase reporter gene assay; type: cell-based
How it was run: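 SiHa cells transfected with psiCHECK2 carrying wild-type or mutant c-MYC promoter driving Renilla luciferase, firefly luciferase on same plasmid; compound added 4 h post-transfection, incubated further at 37 °C; Renilla signal normalized to firefly; three repeats, mean ± SEM.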

SiHa [11] = test: Induction of cell cycle arrest in human SiHa cells assessed as upregulation of p15 protein levels after 24 hrs by Western blot analysis; type: functional, cell-based
How it was run: (§4)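 SiHa cells (2.0×10^5 per well) treated 24 h, lysed at 4 °C for 30 min, supernatant cleared at 15,000 rpm; protein measured by BCA, 30 µg resolved on 10% SDS-PAGE, transferred to nitrocellulose, blocked in 5% milk/TBS-Tween 1 h, primary antibodies overnight at 4 °C, HRP secondaries 2 h at room temperature.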

[12] = Stabilization of c-Kit1 promoter G-quadruplex DNA (unknown origin) assessed as effect on melting temperature at 15 uM by circular dichroism spectroscopic assay; type: ADME
How it was run: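 CD melting of 3 µM annealed G-quadruplex with or without 15 µM ligand in 10 mM Tris-HCl pH 7.2 with 2 mM KCl (50 mM KCl for htg22 and HRAS); read every 5 °C over 25–95 °C, heating 1 °C/min.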

SiHa [13] = test: Induction of cell cycle arrest in human SiHa cells assessed as upregulation of p27 protein levels after 24 hrs by Western blot analysis; type: functional, cell-based; how it was run: as §4
SiHa [14] = test: Induction of cell cycle arrest in human SiHa cells assessed as downregulation of CDK6 protein levels after 24 hrs by Western blot analysis; type: functional, cell-based; how it was run: as §4
SiHa [15] = test: Induction of apoptosis in human SiHa cells assessed as early apoptotic cells at 5 uM after 24 hrs by Annexin V-FITC/propidium iodide-staining based flow cytometric analysis; type: functional
[16] = Stabilization of VEGF G-quadruplex DNA in human SiHa cells assessed as effect on VEGF mRNA level at 1.25 to 5 uM fter 6 hrs by RT-PCR method; type: ADME, cell-based
How it was run: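 SiHa cells (2.0×10^5) dosed 6 h; total RNA reverse-transcribed with oligo dT18 primer and M-MLV (42 °C 1 h, 85 °C 5 min); PCR 95 °C 5 min then 30 cycles (95 °C 30 s, 58 °C 30 s, 72 °C 40 s); products checked on agarose gel.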

U2OS = test: Cytotoxicity against human U2OS cells assessed as reduction in cell viability after 24 hrs by MTT assay; type: functional, cell-based; how it was run: as §2
SiHa [17] = test: Induction of cell cycle arrest in human SiHa cells assessed as downregulation of Cyclin D1 protein levels after 24 hrs by Western blot analysis; type: functional, cell-based; how it was run: as §4
SiHa [18] = test: Induction of apoptosis in human SiHa cells after 24 hrs by Annexin V-FITC/propidium iodide-staining based flow cytometric analysis; type: functional, cell-based

Activity [2]: Not Active | Activity [3]: Not Active | Kd [5]: 0.9 µM | Activity [7]: Not Active | Activity [9]: Not Active | Activity [12]: Not Active | Activity [16]: Not Active
SMILES: CCn1c2ccccc2c2cc(-c3nc(-c4ccc(N5CCN(C)CC5)cc4)c(-c4ccc(N5CCN(C)CC5)cc4)n3-c3ccc(OC)cc3)ccc21
TGI (SiHa [1]): Tde | IC50 (HeLa): 2.1 µM | Activity (Mus musculus): Non-Toxic | Activity (SiHa [4]): Active | Activity (SiHa [6]): 52% | IC50 (BJ): 15.9 µM | TGI (SiHa [8]): 64% | Activity [10]: inactive | Activity (SiHa [11]): Dose-dependent effect | Activity (SiHa [13]): Dose-dependent effect | Activity (SiHa [14]): Dose-dependent effect | Activity (SiHa [15]): 22% | IC50 (U2OS): 6.8 µM | Activity (SiHa [17]): Dose-dependent effect | Activity (SiHa [18]): Dose-dependent effect
